Laboratory results taken from ChEMBL document CHEMBL1124335, “5-Isoquinolinesulfonamide derivatives. 1. Synthesis and vasodilatory activity of N-(2-guanidinoethyl)-5-isoquinolinesulfonamide derivatives” (1989).

Tested on: Canis familiaris
Test: Increasing effect on femoral blood flow (FBF) in femoral artery of anesthetized dogs.
Assay type: functional, Canis lupus familiaris
Conditions: not given
Method in brief: (§1)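 Anesthetized dogs, trachea intubated and ventilated at 12-16 cycles/min, with tidal volume set to hold arterial pH, pCO2 and pO2 within physiological limits. Body temperature kept at 37-38 °C. Drug given locally intra-arterially into the femoral artery, at least three doses per compound. Trapidil 100 μg was given before and after as reference. Femoral blood flow increase read from at least three dose-response curves. Expressed as equieffective dose ratio versus trapidil (mg/mg).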

Question: How did the “Equieffective dose ratio vs trapidil for femoral blood flow increase” value turn out when `COc1ccc([C@@H]2Sc3ccccc3N(CCN(C)C)C(=O)[C@@H]2OC(C)=O)cc1.Cl` [DILTIAZEM HYDROCHLORIDE] was run?
Answer: The value was 0.21.

Question: `Cl.N/C(=N\CCNS(=O)(=O)c1cccc2cnccc12)N[N+](=O)[O-]` was tested. Which “Equieffective dose ratio vs trapidil for femoral blood flow increase” value did it give?
Answer: Its value is >10.

Question: With `CC1CN(S(=O)(=O)c2cccc3cnccc23)C(C)CN1C(=N)N.Cl` (stereo not drawn) as the compound, how does the “Equieffective dose ratio vs trapidil for femoral blood flow increase” value read?
Answer: The value was 1.6.

Question: `Cl.O=S(=O)(NCCNc1ncccn1)c1cccc2cnccc12` was tested. Which “Equieffective dose ratio vs trapidil for femoral blood flow increase” value did it give?
Answer: The value was >30.

Question: With `Cl.N=C(N)NCCCCNS(=O)(=O)c1cccc2cnccc12` as the compound, how does the “Equieffective dose ratio vs trapidil for femoral blood flow increase” value read?
Answer: Its value is 16.

Question: With `Cl.O=S(=O)(NCCN=C(Nc1ccccc1)Nc1ccccc1)c1cccc2cnccc12` as the compound, how does the “Equieffective dose ratio vs trapidil for femoral blood flow increase” value read?
Answer: The value was >50.

Question: Which “Equieffective dose ratio vs trapidil for femoral blood flow increase” value does the source give for `Cl.N=C(N)N1CCCN(S(=O)(=O)c2cccc3cnccc23)CC1` here?
Answer: Its value is 0.19.

Question: Which “Equieffective dose ratio vs trapidil for femoral blood flow increase” value does the source give for `Cl.N=C(N)NCCNS(=O)(=O)c1cccc2cnccc12` here?
Answer: Its value is 1.7.

Question: How did the “Equieffective dose ratio vs trapidil for femoral blood flow increase” value turn out when `Cl.N=C(N)N1CCN(S(=O)(=O)c2cccc3cnccc23)CC1` was run?
Answer: The value was 0.62.

Question: With `CN(CCNS(=O)(=O)c1cccc2cnccc12)C(=N)N.Cl` as the compound, how does the “Equieffective dose ratio vs trapidil for femoral blood flow increase” value read?
Answer: Its value is 1.1.

Question: `CN(CCN=C(N)N)S(=O)(=O)c1cccc2cnccc12.Cl` was tested. Which “Equieffective dose ratio vs trapidil for femoral blood flow increase” value did it give?
Answer: The value was 1.8.

Question: How did the “Equieffective dose ratio vs trapidil for femoral blood flow increase” value turn out when `Cl.N=C(N)NCCCNS(=O)(=O)c1cccc2cnccc12` was run?
Answer: Its value is 4.3.

Question: `Cl.N=C(N)NCCCCCCNS(=O)(=O)c1cccc2cnccc12` was tested. Which “Equieffective dose ratio vs trapidil for femoral blood flow increase” value did it give?
Answer: The value was 3.8.

Question: `C/N=C(\NC)NCCNS(=O)(=O)c1cccc2cnccc12.Cl` was tested. Which “Equieffective dose ratio vs trapidil for femoral blood flow increase” value did it give?
Answer: The value was >50.

Question: Which “Equieffective dose ratio vs trapidil for femoral blood flow increase” value does the source give for `Cl.N#CNC(=N)NCCNS(=O)(=O)c1cccc2cnccc12` here?
Answer: The value was >50.

Question: With `Cl.O=S(=O)(NCCNC1=NCCN1)c1cccc2cnccc12` as the compound, how does the “Equieffective dose ratio vs trapidil for femoral blood flow increase” value read?
Answer: Its value is 24.

Tested on: Canis familiaris
Test: Compound was evaluated for increasing effect on femoral blood flow (FBF) in femoral artery of anesthetized dogs, compared to Trapidil; No detectable vasodilation
Assay type: functional, organism-based
Conditions: Canis lupus familiaris
Method in brief: as §1

Question: With `N=C(N)NNS(=O)(=O)c1cccc2cnccc12` as the compound, how does the FBF read?
Answer: The FBF was “No detectable vasodilation”.

Tested on: Canis familiaris
Test: Compound was evaluated for increasing effect on femoral blood flow (FBF) in femoral artery of anesthetized dogs, compared to Trapidil; ND is no detectable vasodilation.
Assay type: functional, organism-based
Conditions: Canis lupus familiaris
Method in brief: as §1

Question: How did the FBF turn out when `CNC(=N)NCCNS(=O)(=O)c1cccc2cnccc12` was run?
Answer: The FBF was “No detectable vasodilation”.
